Test results from ChEMBL document CHEMBL1255259, “Phosphorothioate-modified oligodeoxynucleotides inhibit human cytomegalovirus replication by blocking virus entry” (Antimicrob Agents Chemother, 2008).
Activity calls are given as the source filed them. No cut-off for these calls is given here.

Columns and labels:
[1] = Cytotoxicity against HELF assessed as cell viability after 6 days by MTT assay; format: cell-based; details: human, HELF cells
In short: (§1)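 HELF exposed to rising ODN concentrations (up to 10 μM) for 6 days; viable cells measured by MTT. CC50 taken as concentration that cuts viability to 50%.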

Human alphaherpesvirus 1 [2] = test: Antimicrobial activity against Human herpesvirus 1 infected in compound pretreated HELF assessed as inhibition of viral replication at 0.1 uM; format: functional, organism-based
In short: (§2)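 HELF pretreated with ODN (0.1 or 1 μM) 1 h before infection with a clinical HSV-1 isolate at MOI 0.1; ODN kept in medium after 2 h adsorption. Harvest at 48 h p.i., sonication, plaque titration on Vero cells. Means ± SD of three independent experiments.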

Human alphaherpesvirus 1 [3] = test: Antimicrobial activity against Human herpesvirus 1 infected in compound pretreated HELF assessed as inhibition of viral replication at 1 uM; format: functional, organism-based; in short: as §2
unidentified adenovirus = test: Antimicrobial activity against unidentified adenovirus infected in compound pretreated HELF assessed as inhibition of viral replication; format: functional, organism-based
In short: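 HELF pretreated 1 h with ODN (0.1 or 1 μM), infected with an adenovirus clinical isolate (MOI 1); ODN kept after 2 h adsorption. Harvest at 4 days p.i., sonication, plaque titration on HELF. Means ± SD, three experiments.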

[4] = test system: Vesicular stomatitis Indiana virus; test: Antimicrobial activity against Vesicular stomatitis Indiana virus infected in compound pretreated HELF assessed as inhibition of viral replication; format: functional, organism-based
In short: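 HELFs exposed to ODN (0.1 or 1 μM) for 1 h, then infected with VSV serotype Indiana at MOI 1 (2 h adsorption, 37°C). ODN kept in the medium until 48 h p.i. Cells and supernatants were pooled, sonicated and titrated by plaque assay on HELFs. Data are means ± standard deviations of three independent experiments, duplicate wells.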

Human betaherpesvirus 5 [5] = test: Antimicrobial activity against Human cytomegalovirus AD169 infected in HELF assessed as inhibition of viral replication at 0.1 uM measured after 6 days post-infection; format: functional, organism-based
Human betaherpesvirus 5 [6] = test: Antimicrobial activity against Human cytomegalovirus AD169 infected in HELF assessed as inhibition of viral replication at 1 uM measured after 6 days post-infection; format: functional, organism-based
Human betaherpesvirus 5 [7] = test: Antimicrobial activity against Human cytomegalovirus TB40 expressing EGPF tagged UL32 infected in HELF assessed as inhibition of inhibition of viral adsorption at 0.1 uM after 2 hrs by fluorescence microscopy; format: functional, organism-based
In short: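 Prechilled HELF on coverslips exposed to ODN (0.1 μM) or heparin (30 μg/ml) 1 h at 4°C, then infected with HCMV TB40 UL32-EGFP (MOI 20) 2 h at 4°C to permit attachment only. Washed in ice-cold PBS, fixed in 4% formaldehyde, propidium iodide counterstain; green virions imaged by confocal fluorescence microscopy. Done twice.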

Human betaherpesvirus 5 [8] = test: Antimicrobial activity against 0.1 uM compound pretreated Human cytomegalovirus AD169 infected in HELF assessed as reduction in viral titer at 4 degC; format: functional, organism-based
In short: (§3)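 HCMV AD169 (10^4 PFU) incubated with ODN at 0.1 μM at 4 or 37°C for various times; samples then diluted to bring ODN below an antivirally active level; residual infectivity titrated by plaque assay on HELF. Means ± SD of three independent experiments.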

Human betaherpesvirus 5 [9] = test: Antimicrobial activity against 0.1 uM compound pretreated Human cytomegalovirus AD169 infected in HELF assessed as reduction in viral titer 37 degC; format: functional, organism-based; in short: as §3
Human betaherpesvirus 5 [10] = test: Antimicrobial activity against Human cytomegalovirus AD169 infected in 0.1 uM compound pretreated HELF assessed as inhibition of viral replication measured after 6 days post-infection; format: functional, organism-based
In short: (§4)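 HELF pretreated with ODN 1 h before infection with HCMV AD169 (MOI 1); ODN kept in medium after 2 h adsorption at 37°C. At 6 days p.i., cells plus supernatants sonicated and titrated by plaque assay on HELF; plaques counted microscopically, expressed as PFU/ml (log10) or % of control. IC50/IC90 by linear regression; duplicate wells, three independent experiments, means ± SD.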

Human betaherpesvirus 5 [11] = test: Antimicrobial activity against Human cytomegalovirus AD169 infected in 1 uM compound pretreated HELF assessed as inhibition of viral replication measured after 6 days post-infection; format: functional, organism-based; in short: as §4
Human betaherpesvirus 5 [12] = test: Antimicrobial activity against Human cytomegalovirus AD169 infected in compound pretreated HELF assessed as inhibition of viral replication measured after 6 days post-infection; format: functional, organism-based; details: Human betaherpesvirus 5, AD169, HELF; in short: as §4
[13] = Cytotoxicity against HELF assessed as cell viability by MTT assay after 6 days at <=10 uM; format: cell-based; details: human, 144 h; in short: as §1
Human betaherpesvirus 5 [14] = test: Antimicrobial activity against Human cytomegalovirus AD169 infected in compound pretreated HELF measured as immediate early 1 mRNA level by RT-PCR; format: functional, organism-based
Human betaherpesvirus 5 [15] = test: Antimicrobial activity against Human cytomegalovirus AD169 infected in compound pretreated HELF measured as immediate early 2 mRNA level by RT-PCR; format: functional, organism-based

Row | Structure (SMILES) | CC50 at 144 h [1] [nM] | inhibition (Human alphaherpesvirus 1 [2]) | inhibition (Human alphaherpesvirus 1 [3]) | inhibition (unidentified adenovirus) | inhibition [4] | inhibition (Human betaherpesvirus 5 [5]) | inhibition (Human betaherpesvirus 5 [6]) | inhibition (Human betaherpesvirus 5 [7]) | inhibition (Human betaherpesvirus 5 [8]) | inhibition (Human betaherpesvirus 5 [9]) | inhibition (Human betaherpesvirus 5 [10]) | inhibition (Human betaherpesvirus 5 [11]) | IC50 (Human betaherpesvirus 5 [12]) [nM] | IC90 (Human betaherpesvirus 5 [12]) [nM] | Activity [13] | inhibition (Human betaherpesvirus 5 [14]) | inhibition (Human betaherpesvirus 5 [15])
1 | Cc1cn([C@H]2C[C@H](OP(O)(O)=S)[C@@H](COP(O)(=S)O[C@H]3C[C@H](n4cc(C)c(=O)[nH]c4=O)O[C@@H]3COP(O)(=S)O[C@H]3[C@@H](O)[C@H](n4cnc5c(=O)[nH]c(N)nc54)O[C@@H]3COP(O)(=S)O[C@H]3[C@@H](O)[C@H](n4ccc(N)nc4=O)O[C@@H]3COP(O)(=S)O[C@H]3C[C@H](n4cc(C)c(=O)[nH]c4=O)O[C@@H]3COP(O)(=S)O[C@H]3[C@@H](O)[C@H](n4cnc5c(=O)[nH]c(N)nc54)O[C@@H]3COP(O)(=S)O[C@H]3C[C@H](n4cc(C)c(=O)[nH]c4=O)O[C@@H]3COP(O)(=S)O[C@H]3C[C@H](n4cc(C)c(=O)[nH]c4=O)O[C@@H]3COP(O)(=S)O[C@H]3C[C@H](n4cc(C)c(=O)[nH]c4=O)O[C@@H]3COP(O)(=S)O[C@H]3C[C@H](n4cc(C)c(=O)[nH]c4=O)O[C@@H]3COP(O)(=S)O[C@H]3[C@@H](O)[C@H](n4cnc5c(=O)[nH]c(N)nc54)O[C@@H]3COP(O)(=S)O[C@H]3[C@@H](O)[C@H](n4ccc(N)nc4=O)O[C@@H]3COP(O)(=S)O[C@H]3C[C@H](n4cc(C)c(=O)[nH]c4=O)O[C@@H]3COP(O)(=S)O[C@H]3[C@@H](O)[C@H](n4cnc5c(=O)[nH]c(N)nc54)O[C@@H]3COP(O)(=S)O[C@H]3C[C@H](n4cc(C)c(=O)[nH]c4=O)O[C@@H]3COP(O)(=S)O[C@H]3C[C@H](n4cc(C)c(=O)[nH]c4=O)O[C@@H]3COP(O)(=S)O[C@H]3[C@@H](O)[C@H](n4cnc5c(=O)[nH]c(N)nc54)O[C@@H]3COP(O)(=S)O[C@H]3[C@@H](O)[C@H](n4ccc(N)nc4=O)O[C@@H]3COP(O)(=S)O[C@H]3C[C@H](n4cc(C)c(=O)[nH]c4=O)O[C@@H]3COP(O)(=S)O[C@H]3[C@@H](O)[C@H](n4cnc5c(=O)[nH]c(N)nc54)O[C@@H]3COP(O)(=S)O[C@H]3[C@@H](O)[C@H](n4ccc(N)nc4=O)O[C@@H]3COP(O)(=S)O[C@H]3C[C@H](n4cc(C)c(=O)[nH]c4=O)O[C@@H]3CO)O2)c(=O)[nH]c1=O (stereo partly drawn) | > 10000 | inactive | inactive | inactive | inactive | inactive | inactive | inactive | inactive | inactive | Active | Active | 200 | 4000 | Non-toxic | – | –
2 | Cc1cn([C@H]2C[C@H](OP(O)(O)=S)[C@@H](COP(O)(=S)O[C@H]3C[C@H](n4cc(C)c(=O)[nH]c4=O)O[C@@H]3COP(O)(=S)O[C@H]3C[C@H](n4cc(C)c(=O)[nH]c4=O)O[C@@H]3COP(O)(=S)O[C@H]3C[C@H](n4cc(C)c(=O)[nH]c4=O)O[C@@H]3COP(O)(=S)O[C@H]3[C@@H](O)[C@H](n4cnc5c(=O)[nH]c(N)nc54)O[C@@H]3COP(O)(=S)O[C@H]3[C@@H](O)[C@H](n4ccc(N)nc4=O)O[C@@H]3COP(O)(=S)O[C@H]3C[C@H](n4cc(C)c(=O)[nH]c4=O)O[C@@H]3COP(O)(=S)O[C@H]3[C@@H](O)[C@H](n4cnc5c(=O)[nH]c(N)nc54)O[C@@H]3COP(O)(=S)O[C@H]3[C@@H](O)[C@H](n4cnc5c(=O)[nH]c(N)nc54)O[C@@H]3COP(O)(=S)O[C@H]3[C@@H](O)[C@H](n4ccc(N)nc4=O)O[C@@H]3COP(O)(=S)O[C@H]3C[C@H](n4cc(C)c(=O)[nH]c4=O)O[C@@H]3COP(O)(=S)O[C@H]3C[C@H](n4cc(C)c(=O)[nH]c4=O)O[C@@H]3COP(O)(=S)O[C@H]3C[C@H](n4cc(C)c(=O)[nH]c4=O)O[C@@H]3COP(O)(=S)O[C@H]3C[C@H](n4cc(C)c(=O)[nH]c4=O)O[C@@H]3COP(O)(=S)O[C@H]3C[C@H](n4cc(C)c(=O)[nH]c4=O)O[C@@H]3COP(O)(=S)O[C@H]3[C@@H](O)[C@H](n4cnc5c(=O)[nH]c(N)nc54)O[C@@H]3COP(O)(=S)O[C@H]3[C@@H](O)[C@H](n4ccc(N)nc4=O)O[C@@H]3COP(O)(=S)O[C@H]3C[C@H](n4cc(C)c(=O)[nH]c4=O)O[C@@H]3COP(O)(=S)O[C@H]3[C@@H](O)[C@H](n4cnc5c(=O)[nH]c(N)nc54)O[C@@H]3COP(O)(=S)O[C@H]3[C@@H](O)[C@H](n4ccc(N)nc4=O)O[C@@H]3COP(O)(=S)O[C@H]3C[C@H](n4cc(C)c(=O)[nH]c4=O)O[C@@H]3CO)O2)c(=O)[nH]c1=O (stereo partly drawn) | > 10000 | inactive | inactive | inactive | inactive | inactive | inactive | – | inactive | inactive | Active | Active | 25 | 65 | Non-toxic | Active | Active
3 | Cc1cn([C@H]2C[C@H](OP(O)(O)=S)[C@@H](COP(O)(=S)O[C@H]3C[C@H](n4cc(C)c(=O)[nH]c4=O)O[C@@H]3COP(O)(=S)O[C@H]3[C@@H](O)[C@H](n4cnc5c(=O)[nH]c(N)nc54)O[C@@H]3COP(O)(=S)O[C@H]3[C@@H](O)[C@H](n4ccc(N)nc4=O)O[C@@H]3COP(O)(=S)O[C@H]3[C@@H](O)[C@H](n4cnc5c(N)ncnc54)O[C@@H]3COP(O)(=S)O[C@H]3[C@@H](O)[C@H](n4cnc5c(=O)[nH]c(N)nc54)O[C@@H]3COP(O)(=S)O[C@H]3C[C@H](n4cc(C)c(=O)[nH]c4=O)O[C@@H]3COP(O)(=S)O[C@H]3[C@@H](O)[C@H](n4ccc(N)nc4=O)O[C@@H]3COP(O)(=S)O[C@H]3[C@@H](O)[C@H](n4ccc(N)nc4=O)O[C@@H]3COP(O)(=S)O[C@H]3C[C@H](n4cc(C)c(=O)[nH]c4=O)O[C@@H]3COP(O)(=S)O[C@H]3C[C@H](n4cc(C)c(=O)[nH]c4=O)O[C@@H]3COP(O)(=S)O[C@H]3[C@@H](O)[C@H](n4cnc5c(=O)[nH]c(N)nc54)O[C@@H]3COP(O)(=S)O[C@H]3[C@@H](O)[C@H](n4ccc(N)nc4=O)O[C@@H]3COP(O)(=S)O[C@H]3[C@@H](O)[C@H](n4cnc5c(N)ncnc54)O[C@@H]3COP(O)(=S)O[C@H]3[C@@H](O)[C@H](n4cnc5c(=O)[nH]c(N)nc54)O[C@@H]3COP(O)(=S)O[C@H]3C[C@H](n4cc(C)c(=O)[nH]c4=O)O[C@@H]3COP(O)(=S)O[C@H]3[C@@H](O)[C@H](n4cnc5c(N)ncnc54)O[C@@H]3COP(O)(=S)O[C@H]3[C@@H](O)[C@H](n4ccc(N)nc4=O)O[C@@H]3COP(O)(=S)O[C@H]3[C@@H](O)[C@H](n4ccc(N)nc4=O)O[C@@H]3COP(O)(=S)O[C@H]3C[C@H](n4cc(C)c(=O)[nH]c4=O)O[C@@H]3CO)O2)c(=O)[nH]c1=O (stereo partly drawn) | > 10000 | inactive | inactive | – | – | inactive | inactive | – | inactive | inactive | Active | Active | 40 | 900 | Non-toxic | – | –
